Measured values as given in PMC3268775 (Journal of the American Chemical Society, 2012).
Numbering of substitutions follows the chain as printed. Numbered stars: 1 amine (or outer) side, 2 acyl side, 3 side chain; on linkers, the order of the positions; unused ones are H or OH. Square brackets hold non-standard residues; d marks the D form. Peptide text beside a SMILES is read from it. * marks the point of attachment. Isonicotinoyl(2-(4-Me-2-Py)) = Cc1ccnc(-c2cc(C(=O)*)ccn2)c1; X1 = O=C([C@H](Cc1c(F)cc(O)c(F)c1F)N[*:1])[*:2]

Assays:
wt-α2 = target: T1, wt-α2 (Escherichia coli, UniProt P00452); assay: Flash-quench transient absorption: •F3Y radical in presence of wt-α2; assay type: biochemical
T1 sequence (P00452 1-761): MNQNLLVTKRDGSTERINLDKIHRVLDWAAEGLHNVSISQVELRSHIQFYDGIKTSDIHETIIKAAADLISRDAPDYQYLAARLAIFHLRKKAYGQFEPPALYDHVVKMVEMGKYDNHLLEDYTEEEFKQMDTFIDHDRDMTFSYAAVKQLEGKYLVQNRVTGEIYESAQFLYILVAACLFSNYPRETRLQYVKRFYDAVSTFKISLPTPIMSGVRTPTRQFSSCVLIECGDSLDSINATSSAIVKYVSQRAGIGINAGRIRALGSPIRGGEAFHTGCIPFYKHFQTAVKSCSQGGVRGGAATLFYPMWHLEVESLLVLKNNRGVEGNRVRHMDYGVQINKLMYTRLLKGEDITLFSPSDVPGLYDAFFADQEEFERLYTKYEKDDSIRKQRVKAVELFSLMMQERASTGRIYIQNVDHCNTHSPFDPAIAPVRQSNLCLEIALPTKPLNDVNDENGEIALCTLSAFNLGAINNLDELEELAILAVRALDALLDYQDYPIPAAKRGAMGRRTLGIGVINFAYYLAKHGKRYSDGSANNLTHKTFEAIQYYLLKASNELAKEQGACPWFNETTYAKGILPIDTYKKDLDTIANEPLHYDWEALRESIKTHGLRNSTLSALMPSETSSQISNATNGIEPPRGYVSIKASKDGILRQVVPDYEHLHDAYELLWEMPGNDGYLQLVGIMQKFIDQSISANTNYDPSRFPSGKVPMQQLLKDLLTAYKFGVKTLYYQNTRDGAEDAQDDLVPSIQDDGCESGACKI

[1] = Transient absorption of the charge-separated state, free peptide; assay type: physicochemical; settings: 50 μM peptide, 50 mM sodium borate pH 8.3, λexc 355 nm
How it was run: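 Transient absorption decays were read at 380, 480 (Re excited state), 525 (bpy anion) and 425 nm (F3Y radical). ΔOD came from PMT voltage against the pre-flash baseline. Short decays were fitted from the maximum-amplitude point, averaging 3–6 traces.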

α2 mutants = assay: Charge-separated state lifetime in presence of α2 proteins; assay type: physicochemical, Escherichia coli; settings: each of the protein mutants, in words
Y731F-α2 = target: T2, Y731F-α2 (Escherichia coli, UniProt P00452, Y731F); assay: Flash-quench transient absorption: •F3Y radical in presence of Y731F-α2; assay type: biochemical
T2 sequence (P00452 1-761 Y731F): T1 sequence (P00452 1-761) with Y731F

C439S-α2 = target: T3, C439S-α2 (Escherichia coli, UniProt P00452, C439S); assay: Flash-quench transient absorption: •F3Y radical in presence of C439S-α2; assay type: biochemical
T3 sequence (P00452 1-761 C439S): T1 sequence (P00452 1-761) with C439S

[2] = C439S-α2, average across three wavelengths (395, 410, 425 nm)

## CC[C@H](C)[C@H](NC(=O)[C@H](CCC(N)=O)NC(=O)CNC(=O)[C@@H](NC(=O)[C@H](CC(C)C)NC(=O)[C@H](Cc1c(F)cc(O)c(F)c1F)NC(=O)c1ccnc(-c2cc(C)ccn2)c1)C(C)C)C(=O)N[C@@H](CC(=O)O)C(=O)N[C@@H](CO)C(=O)N[C@@H](CCC(=O)O)C(=O)N[C@H](C(=O)N[C@@H](CC(=O)O)C(=O)N[C@H](C(=O)N[C@@H](CC(=O)O)C(=O)N[C@@H](CC(=O)O)C(=O)N[C@@H](CC(C)C)C(=O)N[C@@H](CO)C(=O)N[C@@H](CC(N)=O)C(=O)N[C@@H](Cc1ccccc1)C(=O)N[C@@H](CCC(N)=O)C(=O)N[C@@H](CC(C)C)C(=O)O)[C@@H](C)O)C(C)C [[Re]–F3Y–βC19] ({Isonicotinoyl(2-(4-Me-2-Py))}-[X1]LVGQIDSEVDTDDLSNFQL-OH; N-terminus and C-terminus assumed)
wt-α2; wt-α2
  •F3Y radical decay profile (in words): biexponential decay owing to the contribution of a significantly shorter lifetime component
wt-α2; wt-α2, Eq. 1: kox = 1/τon − 1/τoff
  injection rate: (3 ± 2) × 10^5 s^−1
wt-α2; wt-α2, averaged across wavelengths
  •F3Y lifetime, short phase: 3.0 ± 1.4 μs
wt-α2; wt-α2, averaged across wavelengths, 50 μM peptide, 100 μM α2, 1 mM Ru(NH3)6Cl3, 1 mM CDP, 3 mM ATP, borate pH 8.3
  •F3Y lifetime, long phase: 15.4 ± 0.5 μs
[1]; λdet 380 nm, 1 mM CDP, 3 mM ATP, 15 mM MgSO4, 5% glycerol
  decay time constant of transient signal, [Re^I]*: 60 ± 2 ns
[1]; λdet 480 nm
  decay time constant of transient signal, [Re^I]*: 61 ± 2 ns
α2 mutants
  charge-separated state lifetime vs protein mutant: Identical lifetimes
Y731F-α2; Y731F-α2
  radical lifetime change / radical injection (in words): cannot competently inject the radical into α2
Y731F-α2; Y731F-α2, 410 nm, monoexponential, 50 μM peptide, 100 μM α2, pH 8.3
  •F3Y lifetime τ410: 14.2 ± 0.2 μs
Y731F-α2; Y731F-α2, 425 nm, monoexponential, 50 μM peptide, 100 μM α2, pH 8.3
  •F3Y lifetime τ425: 16.5 ± 0.4 μs
Y731F-α2; Y731F-α2, from amplitude of the •F3Y lifetime
  portion of peptide N-terminus in the "on" conformer: 20–30%
Y731F-α2; Y731F-α2, listed as [Re]–•F3Y–βC19
  radical lifetime change / radical injection (in words): no significant change in radical lifetime
C439S-α2; C439S-α2
  •F3Y radical decay profile (in words): biexponential decay owing to the contribution of a significantly shorter lifetime component
  •F3Y radical decay: small amplitude component ("on" state): 20%
C439S-α2; C439S-α2, 395 nm
  amplitude of long phase: 81%
  amplitude of short phase: 19%
C439S-α2; C439S-α2, 395 nm, biexponential
  •F3Y lifetime, short phase: 2.2 ± 1 μs
C439S-α2; C439S-α2, 395 nm, biexponential, 50 μM peptide, 100 μM C439S-α2, 1 mM Ru(NH3)6Cl3, 1 mM CDP, 3 mM ATP, borate pH 8.3
  •F3Y lifetime, long phase: 17.3 ± 0.9 μs
C439S-α2; [2]
  •F3Y lifetime, "off" state: 16.9 ± 0.7 μs
  •F3Y lifetime, "on" state: 2.5 ± 1.0 μs
